Source: article PMC9312093 (ACS Bio & Med Chem Au, 2022)

Biological target: T1, human ERO1α (Homo sapiens, UniProt Q96HE7, C104A/C131A/C166A)
T1 sequence (Q96HE7 22-468 C104A/C131A/C166A): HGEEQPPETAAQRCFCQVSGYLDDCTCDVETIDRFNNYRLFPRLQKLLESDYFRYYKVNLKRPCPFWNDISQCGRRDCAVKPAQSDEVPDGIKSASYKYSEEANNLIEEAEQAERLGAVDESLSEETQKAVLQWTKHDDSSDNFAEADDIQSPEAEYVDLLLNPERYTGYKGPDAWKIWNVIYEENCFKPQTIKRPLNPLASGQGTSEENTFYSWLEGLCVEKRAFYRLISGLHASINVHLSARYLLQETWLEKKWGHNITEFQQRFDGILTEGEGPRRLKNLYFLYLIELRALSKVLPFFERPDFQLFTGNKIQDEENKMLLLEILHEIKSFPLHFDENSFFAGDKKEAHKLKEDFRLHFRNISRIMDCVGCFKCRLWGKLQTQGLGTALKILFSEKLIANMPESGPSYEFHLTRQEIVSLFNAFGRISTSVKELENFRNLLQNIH
Assay: Recombinant ERO1α enzyme assay
Assay type: biochemical
Settings: up to 200 µM; FAD covalent modifiers
Outline: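 Hyperactive human ERO1α (a.a. 22-468, C104A/C131A/C166A) and human PDI (a.a. 18-479) were used, each at 0.0625 mg/mL, with rising test compound concentrations. Activity was quantified by Amplex Red. Data are mean ± S.D. of 3 independent experiments, each run in triplicate.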

## N[C@@H]1C[C@H]1c1ccccc1 (racemic) [tranylcypromine]
  inhibition of ERO1α activity, concentration-response: did not inhibit
